The record followed here is ChEMBL document CHEMBL2390852, “Anti-influenza active and low toxic N-phenyl-substituted β-amidoamidines structurally related to natural antibiotic amidinomycin” (Bioorg Med Chem Lett, 2013).

Calls of active or inactive are those of the source. The rule behind the calls is not given here.

Series [1] has as its system influenza A virus A/St. Petersburg/34/72 (H3N2). Put plainly: Therapeutic index, ratio of CC50 for dog MDCK cells to EC50 for 1 infective dose of influenza A virus A/St. Petersburg/34/72 (H3N2). Type of series: cell-based. Particulars: read-out: Ratio CC50/EC50.
Series [2] can be described thus: Cytotoxicity against dog MDCK cells after 48 hrs by MTT assay. Format: cell-based, Canis lupus familiaris. A digest of the protocol: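 MDCK cells were incubated with compound at various concentrations for 48 h. CC50 is the concentration causing 50% reduction of cell viability. Values are means of 2–4 separate experiments.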
Background: Tetrazolium dyes change colour on reduction, which living cells bring about.

Series [3] has as its system Influenza A virus. Put plainly: Antiviral activity against 100 infective dose of influenza A virus A/St. Petersburg/34/72 (H3N2) infected in dog MDCK cells assessed as virus-induced cytopathic effect after 48 hrs. Format: functional, organism-based. A digest of the protocol:
(§1)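 MDCK cells in maintenance medium were infected with 1 infective dose or 100 doses, where 1 dose induced 50 3% cell death under standard conditions. Cells were incubated with compound at various concentrations for 48 h at 37 °C in 5% CO2. CPE was scored against cell and virus controls, and EC50 is the concentration giving 50% inhibition of CPE. Values are means of 2–4 separate experiments.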
Background: Damage to the host cells serves as the signal in cytopathic effect assays.

The test system of series [4] is Influenza A virus. Put plainly: Antiviral activity against 1 infective dose of influenza A virus A/St. Petersburg/34/72 (H3N2) infected in dog MDCK cells assessed as virus-induced cytopathic effect after 48 hrs. Format: functional, organism-based. A digest of the protocol:
as §1

Series [5] deals with influenza A virus A/St. Petersburg/34/72 (H3N2). The series is described as follows: Therapeutic index, ratio of CC50 for dog MDCK cells to EC50 for 100 infective dose of influenza A virus A/St. Petersburg/34/72 (H3N2. Type of series: cell-based. The conditions noted are these: read-out: Ratio CC50/EC50.
The test system of series [6] is H3N2 subtype. Put plainly: Antiviral activity against Influenza A virus (A/Aichi/2/1968(H3N2))-infected in Balb/c mouse at 0.1 LD50/dose, sc for 5 times measured after 7 to 14 days. Type of series: functional, organism-based. In a few lines:
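Balb/c mice of both sexes, 10 per group, were infected intranasally with mouse-adapted virus. […] Vehicle controls received the same schedule. Survivors were counted on days 7 and 14.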

The test system of series [7] is H3N2 subtype. Put plainly: Antiviral activity against Influenza A virus (A/Aichi/2/1968(H3N2))-infected in Balb/c mouse at </= 100 mg/kg, sc after 7 to 14 days. Also on record: dose 100 mg/kg. Type of series: functional, organism-based.
Series [8] in a line: Acute toxicity in sc dosed Balb/c mouse after 5 days. The conditions noted are these: in vivo. Type of series: organism-based. In a few lines:
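Male Balb/c mice, four per group, given single SC doses rising from 1000 to 4000 mg/kg in 500 mg/kg steps, in saline/DMSO 4:1 (200 µL total). LD50 was taken as the dose giving 50% mortality, with toxicity estimated in a 5 days test.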

Series [9] has as its system Mus musculus. The series is described as follows: Sub-acute toxicity in Balb/c mouse assessed as change in body weight at 300 mg/kg, sc administered for 6 days measured on day 10. Also noted: dose 300 mg/kg, route subcutaneous. Particulars: in vivo, 144 h. Format: organism-based. In a few lines: (§2)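 Four mice, two of each sex, were given 300 mg/kg SC daily for 6 days. Behaviour and body weight were assessed at day 10.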

The test system of series [10] is Mus musculus. The series is described as follows: Sub-acute toxicity in Balb/c mouse assessed as behavioural change at 300 mg/kg, sc administered for 6 days measured on day 10. Type of series: organism-based. Also noted: dose 300 mg/kg, route subcutaneous. Particulars: in vivo, 144 h. In a few lines:
as §2

The subject of series [11] is Mus musculus. The series is described as follows: Sub-acute toxicity in Balb/c mouse assessed as survival at 1000 mg/kg, sc after 10 days. Type of series: organism-based. Also noted: dose 1000 mg/kg, route subcutaneous. Particulars: in vivo, 240 h. A digest of the protocol:
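Four male Balb/c mice each received a single SC dose of 1000 mg/kg in saline/DMSO 4:1. Survival was followed for at least 10 days.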

In series [12] the test system is Influenza A virus. The series is described as follows: Antiviral activity against influenza A virus A/St. Petersburg/34/72 (H3N2) infected in dog MDCK cells using chicken erythrocytes by hemadsorption assay. Type of series: functional, organism-based. A digest of the protocol: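 Hemadsorption of chicken erythrocytes was used alongside the CPE read-out on infected MDCK cells after 48 h compound incubation at 37 °C in 5% CO2. The results of the two assays were averaged.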

In the case of `CC(CN(C(=O)c1ccccc1)c1ccccc1)/C(=N\c1ccccc1)Nc1ccccc1` (racemic), in series [1], the selectivity ratio was below 2.85. In addition, the CC50 (commonly the concentration at which the toxic effect on the cells reaches its halfway point) at 48 h in series [2] was found to be 286 µM. Moreover, the figures for the EC50 in series [3] and in series [4] were at least 200 µM and above 100 µM, respectively.
Turning to `CCCCCCCCCCCCCCCCCC(=O)N(CC(C)/C(=N\c1ccccc1)Nc1ccccc1)c1ccccc1` (racemic), the selectivity ratio in series [5] was determined as 17; in [1], 80. It took 1240 µM to reach half-maximal cytotoxicity in series [2] (CC50 at 48 h). Also, the concentration for a half-maximal effect (EC50) – broadly, the concentration giving half of the maximal effect – was 72 µM in series [3] and 15.6 µM in series [4].
As to `CCCCCCCCCCCCC(=O)N(CC(C)/C(=N\c1ccccc1)Nc1ccccc1)c1ccccc1.Cl` (racemic), in [6], the result was Active. The selectivity ratio in [5] amounted to 32; in series [1] it was 128. This compound showed a cytotoxic concentration (CC50) at 48 h in series [2] of 890 µM. Also, the EC50 in series [3] was 27.8 µM; in [4], 6.95 µM. For the same compound, in series [7], the result was inactive. Further, in series [8], the LD50 (usually the dose at which mortality reaches 50%) at 120 h worked out at 4000 mg/kg.
`CCCCCCCCC(=O)N(CC(C)/C(=N\c1ccccc1)Nc1ccccc1)c1ccccc1.Cl` (racemic): the result in series [6] and in series [12] was Active. Moreover, the Activity result in series [9], in series [10] and in series [11] was “Non-toxic” throughout. Besides, the selectivity ratio in series [5] amounted to 125; in series [1] it was 260. This compound also had a CC50 at 48 h in series [2] of 247 µM. Also, the EC50 is 1.98 µM in [3] and 0.95 µM in [4]. Moreover, the result in [7] was inactive. The LD50 at 120 h in series [8] turned out to be 3000 mg/kg.
As to `CC(N)C12CC3CC(CC(C3)C1)C2` (stereo not drawn) [RIMANTADINE], the selectivity ratio in [5] is 32; in [1], 256. The same compound gave a CC50 at 48 h in series [2] of 1400 µM. For the same compound, the half-maximal effective concentration (EC50) is 43.5 µM in series [3] and 5.45 µM in series [4]. Further, the outcome in series [7] was Active. Also, in series [8], the LD50 at 120 h was 175 mg/kg.
In series [8], `N=C(N)CCNC(=O)[C@@H]1CC[C@H](N)C1` [(1R,3S)-AMIDINOMYCIN] registered an LD50 at 120 h of 10 mg/kg.
In the case of `CCCCCCCCCCC(=O)N(CC(C)/C(=N\c1ccccc1)Nc1ccccc1)c1ccccc1.Cl` (racemic), the outcome in [6] and in series [12] was Active. Besides, the figures for the selectivity ratio in series [5] and in series [1] were 128 and 514, respectively. This compound yielded a CC50 at 48 h in series [2] of 936 µM. Moreover, the concentration for a half-maximal effect (EC50) was determined as 7.3 µM in [3] and 1.82 µM in [4]. Moreover, the outcome in series [7] was inactive. The same compound registered an LD50 at 120 h in [8] of 3500 mg/kg.
As for `CCCC(=O)N(CC(C)/C(=N\c1ccccc1)Nc1ccccc1)c1ccccc1` (racemic), the selectivity ratio was found to be 2.2 in series [5] and 9 in series [1]. This compound showed a CC50 at 48 h in series [2] of 216 µM. The EC50 in series [3] was 98 µM; in series [4], 24 µM.
With `CC(=O)N(CC(C)/C(=N\c1ccccc1)Nc1ccccc1)c1ccccc1` (racemic), the selectivity ratio in series [1] amounted to 2.25. The compound also showed a CC50 at 48 h in series [2] of 153 µM. The figures for the concentration for a half-maximal effect (EC50) in series [3] and in series [4] were at least 200 µM and 68 µM, respectively.
On to `CC(CNc1ccccc1)/C(=N\c1ccccc1)Nc1ccccc1` (racemic), for which, in series [2], the CC50 at 48 h came out at 85 µM. The EC50 in [3] and in series [4] was at least 200 µM throughout.
